Measured values: publication PMC8159881 (ACS nano, 2021)

Columns and labels:
[1] = Inward budding
[2] = Partitioning and budding in phase-separated GUVs; details: for inward budding from the Ld phase of phase-separated GUVs: 10 μM Cy-5-labeled peptide, 30 min
How it was run: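 Peptide was applied to the GUVs for 30 min before imaging. Fluorescein at 0.3 μM was added to the external buffer to mark true inward budding, seen as fluorescein-containing intraluminal vesicles.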

[3] = system: INS-1E cells; experiment: Glucose-stimulated insulin secretion assay; assay type: cell-based
How it was run: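 Lentivirally transduced proinsulin-NanoLuc INS-1E cells were plated overnight (37 °C, 5% CO₂), washed, and held 1 h in KRB (HEPES, BSA) with 2.8 mM glucose. They got peptide for 5 min (2 μM; 5 or 10 μM in one set; DMSO mock), then 20 min in KRB with 20 mM glucose, or 2.8 mM as control. Supernatant luciferase read with coelenterazine.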

Cy5-DHVVWSLFNTLFMNPC [AH(56-71)]
binding of peptide to GUVs in the absence of cholesterol ([1]; GUVs without cholesterol): not affected | inward budding of GUVs without cholesterol containing DOPE ([1]; GUVs without cholesterol, DOPE 20 mol%): could be rescued | inward budding of GUVs without cholesterol ([1]; peptide added to GUVs without cholesterol): failed to induce efficient inward budding | inward budding from the Ld phase of phase-separated GUVs [2]: caused inward budding from this domain

lyso-PC [LPC, reference compound]
budding of GUV membrane on addition of lipid ([1]; LPC titrated on preformed GUVs containing POPC and cholesterol): outward budding of the GUV membrane in an LPC dose-dependent manner | glucose-stimulated insulin secretion ([3]; cells pretreated with 20 μM LPC): promoted insulin secretion

FITC-Ahx-DHVVWSLFNTLFMNPC(PAL)CLGF [AH(56-75)]
phase partitioning in phase-separated GUVs ([2]; fluorescently-tagged peptide palmitoylated at Cys71): clearly partitioned to the Ld phase and appeared to concentrate at the phase boundary

Cy5-LVWHMFLSDNFTNPV [Scrambled AH(56-71)]
inward budding from the Ld phase of phase-separated GUVs [2]: failed to cause inward budding from this phase

Cy5-CVWSLFNTLFM [AH(59-68)]
binding to the plasma membrane of INS-1E cells ([3]; cells pretreated with peptide): effectively bound to the plasma membrane
